According to ChEMBL document CHEMBL3259650, “Synthesis of symmetrically substituted 3,3-dibenzyl-4-hydroxy-3,4-dihydro-1H-quinolin-2-ones, as novel quinoline derivatives with antibacterial activity” (Eur J Med Chem, 2014):
≈ marks a conversion by molar mass, not a printed value. Calls of active or inactive are those of the source. No cut-off for these calls is given here.

What was measured:
Bacillus spizizenii = assay: Antibacterial activity against Bacillus subtilis ATCC 6633 assessed as growth inhibition after 24 hrs by micro dilution method; type: functional; details: ATCC 6633, 24 h
Procedure, shortened: (§1)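 MIC determined by broth microdilution in casein soy broth (pH 7.3) at an inoculum of 10^5 CFU/mL, incubated 24 h at 37 C. Levofloxacin was the comparator and controls were run alongside. Samples were tested in quadruplicate.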

Escherichia coli [1] = assay: Antibacterial activity against Escherichia coli ATCC 25922; type: functional
Shigella sonnei [2] = assay: Antibacterial activity against Shigella sonnei ATCC 15305 assessed as growth inhibition after 24 hrs by micro dilution method; type: functional; details: ATCC 15305, 24 h; procedure, shortened: as §1
Staphylococcus aureus [3] = assay: Antibacterial activity against Staphylococcus aureus ATCC 6538p assessed as growth inhibition after 24 hrs by micro dilution method; type: functional; procedure, shortened: as §1
Shigella sonnei [4] = assay: Antibacterial activity against Shigella sonnei ATCC 15305; type: functional
Pseudomonas aeruginosa = assay: Antibacterial activity against Pseudomonas aeruginosa ATCC […] assessed as growth inhibition after 24 hrs by micro dilution method; type: functional; procedure, shortened: as §1
Staphylococcus aureus [5] = assay: Antibacterial activity against Staphylococcus aureus ATCC 6538p; type: functional; procedure, shortened: as §1
Escherichia coli [6] = assay: Antibacterial activity against Escherichia coli ATCC 25922 assessed as growth inhibition after 24 hrs by micro dilution method; type: functional; details: ATCC 25922, 24 h; procedure, shortened: as §1
Salmonella typhimurium [7] = assay: Antibacterial activity against Salmonella typhimurium ATCC 14028 assessed as growth inhibition after 24 hrs by micro dilution method; type: functional, Salmonella enterica subsp. enterica serovar Typhimurium; details: Salmonella enterica, ATCC 14028, 24 h; procedure, shortened: as §1
Burkholderia cepacia [8] = assay: Antibacterial activity against Burkholderia cepacia ATCC 17759; type: functional
Salmonella typhimurium [9] = assay: Antibacterial activity against Salmonella typhimurium ATCC 14028; type: functional, Salmonella enterica subsp. enterica serovar Typhimurium; procedure, shortened: as §1
Morganella morganii [10] = assay: Antibacterial activity against Morganella morganii ATCC 8019; type: functional
Enterococcus sp. [11] = assay: Antibacterial activity against Enterococcus sp. ATCC 6589; type: functional
Klebsiella aerogenes = assay: Antibacterial activity against Enterobacter aerogenes ATCC 13048 assessed as growth inhibition after 24 hrs by micro dilution method; type: functional; details: ATCC 13048, 24 h; procedure, shortened: as §1
Burkholderia cepacia [12] = assay: Antibacterial activity against Burkholderia cepacia ATCC 17759 assessed as growth inhibition after 24 hrs by micro dilution method; type: functional; details: ATCC 17759, 24 h; procedure, shortened: as §1
Enterococcus sp. [13] = assay: Antibacterial activity against Enterococcus sp. ATCC 6589 assessed as growth inhibition by measuring turbidity of medium at 6.25 to 100 ug/mL measured over 10 hrs by microplate reader analysis; type: functional, organism-based
Procedure, shortened: (§2)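 Overnight casein soy broth cultures (37 C) were centrifuged, resuspended in fresh medium and adjusted to about 5 10^7 cells/mL (OD620 0.2). Cells were grown in microplate wells to mid-log phase, then twofold serial dilutions of the test agents in fresh medium were added. OD620 was read every 15 min at 23 C for 10 h, with 30 s shaking between reads. Runs were in quadruplicate.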

Enterococcus sp. [14] = assay: Antibacterial activity against Enterococcus sp. ATCC 6589 assessed as growth inhibition after 24 hrs by micro dilution method; type: functional; details: ATCC 6589, 24 h; procedure, shortened: as §1
Morganella morganii [15] = assay: Antibacterial activity against Morganella morganii ATCC 8019 assessed as growth inhibition after 24 hrs by micro dilution method; type: functional; details: ATCC 8019, 24 h; procedure, shortened: as §1
Enterococcus sp. [16] = assay: Antibacterial activity against Enterococcus sp. ATCC 6589 assessed as growth inhibition by measuring turbidity of medium at MIC measured over 10 hrs by microplate reader analysis; type: functional, organism-based; procedure, shortened: as §2
Morganella morganii [17] = assay: Antibacterial activity against Morganella morganii ATCC 8019 assessed as growth inhibition by measuring turbidity of medium at >= MIC measured over 10 hrs by microplate reader analysis; type: functional, organism-based; procedure, shortened: as §2
Morganella morganii [18] = assay: Antibacterial activity against Morganella morganii ATCC 8019 assessed as growth inhibition by measuring turbidity of medium measured over 10 hrs by microplate reader analysis; type: functional, organism-based; procedure, shortened: as §2
Enterococcus sp. [19] = assay: Antibacterial activity against Enterococcus sp. ATCC 6589 assessed as growth inhibition by measuring turbidity of medium measured over 10 hrs by microplate reader analysis; type: functional, organism-based; procedure, shortened: as §2
Enterococcus sp. [20] = assay: Antibacterial activity against Enterococcus sp. ATCC 6589 assessed as growth inhibition by measuring turbidity of medium at 3.12 ug/mL measured after 3 hrs by microplate reader analysis; type: functional, organism-based; procedure, shortened: as §2
Enterococcus sp. [21] = assay: Antibacterial activity against Enterococcus sp. ATCC 6589 assessed as growth inhibition by measuring turbidity of medium at 25 to 400 ug/mL measured over 10 hrs by microplate reader analysis; type: functional, organism-based; procedure, shortened: as §2

SMILES	MIC (Bacillus spizizenii) [µg/mL]	MLC (Escherichia coli [1]) [µg/mL]	MIC (Shigella sonnei [2]) [µg/mL]	MIC (Staphylococcus aureus [3]) [µg/mL]	MLC (Shigella sonnei [4]) [µg/mL]	MIC (Pseudomonas aeruginosa) [µg/mL]	MLC (Staphylococcus aureus [5]) [µg/mL]	MIC (Escherichia coli [6]) [µg/mL]	further results
CCN1C(=O)C(Cc2ccccc2)(Cc2ccccc2)C(O)c2ccccc21 (stereo not given)	12.5 (≈ 33.6 µM)	>200	200 (≈ 538 µM)	100 (≈ 269 µM)	>200	100 (≈ 269 µM)	>200	100 (≈ 269 µM)	
CCOC(=O)CN1C(=O)C(Cc2ccccc2)(Cc2ccccc2)C(O)c2ccccc21 (stereo not given)	> 200	>200	> 200	> 200		> 200		100 (≈ 233 µM)	
O=C1N(Cc2ccc(Cl)cc2)c2ccc(Cl)cc2C(O)C1(Cc1ccc(Cl)cc1)Cc1ccc(Cl)cc1 (stereo not given)	> 100	>100	50 (≈ 87.5 µM)	50 (≈ 87.5 µM)	100 (≈ 175 µM)	50 (≈ 87.5 µM)	100 (≈ 175 µM)	50 (≈ 87.5 µM)	
COc1cccc2c1NC(=O)C(Cc1ccccc1)(Cc1ccccc1)C2O (stereo not given)	100 (≈ 268 µM)	>200	100 (≈ 268 µM)	100 (≈ 268 µM)	>200	100 (≈ 268 µM)	>200	100 (≈ 268 µM)	
C[C@H]1COc2c(N3CCN(C)CC3)c(F)cc3c(=O)c(C(=O)O)cn1c23.C[C@H]1COc2c(N3CCN(C)CC3)c(F)cc3c(=O)c(C(=O)O)cn1c23.O [LEVOFLOXACIN]	3.12	3.12	3.12	3.12	3.12	3.12	3.12	3.12	MIC (Salmonella typhimurium [7]): 0.78 µg/mL; MLC (Burkholderia cepacia [8]): 0.78 µg/mL; MLC (Salmonella typhimurium [9]): 0.78 µg/mL; MLC (Morganella morganii [10]): 0.78 µg/mL; MLC (Enterococcus sp. [11]): 0.78 µg/mL; MIC (Klebsiella aerogenes): 0.78 µg/mL; MIC (Burkholderia cepacia [12]): 0.78 µg/mL; growth inhibition (GI) (Enterococcus sp. [13]): Active; MIC (Enterococcus sp. [14]): 0.78 µg/mL; MIC (Morganella morganii [15]): 0.78 µg/mL
O=C1Nc2ccc(Cl)cc2C(O)C1(Cc1ccc(Cl)cc1)Cc1ccc(Cl)cc1 (stereo not given)	3.12 (≈ 6.98 µM)	50 (≈ 112 µM)	3.12 (≈ 6.98 µM)	3.12 (≈ 6.98 µM)	12.5 (≈ 28 µM)	50 (≈ 112 µM)	12.5 (≈ 28 µM)	3.12 (≈ 6.98 µM)	MIC (Salmonella typhimurium [7]): 50 µg/mL (≈ 112 µM); growth inhibition (GI) (Enterococcus sp. [16]): Active; MLC (Salmonella typhimurium [9]): 100 µg/mL (≈ 224 µM); MLC (Morganella morganii [10]): 6.25 µg/mL (≈ 14 µM); MLC (Enterococcus sp. [11]): 50 µg/mL (≈ 112 µM); MIC (Klebsiella aerogenes): 50 µg/mL (≈ 112 µM); growth inhibition (GI) (Morganella morganii [17]): Active; MIC (Enterococcus sp. [14]): 6.25 µg/mL (≈ 14 µM); MIC (Morganella morganii [15]): 6.25 µg/mL (≈ 14 µM)
O=C1Nc2ccc(Cl)cc2C(O)C1(Cc1ccccc1)Cc1ccccc1 (stereo not given)	12.5 (≈ 33.1 µM)	200 (≈ 529 µM)	12.5 (≈ 33.1 µM)	25 (≈ 66.2 µM)	>200	50 (≈ 132 µM)	>200	12.5 (≈ 33.1 µM)	
Cc1ccc2c(c1)C(O)C(Cc1ccccc1)(Cc1ccccc1)C(=O)N2 (stereo not given)	50 (≈ 140 µM)	>200	50 (≈ 140 µM)	50 (≈ 140 µM)	>200	100 (≈ 280 µM)	>200	25 (≈ 69.9 µM)	
O=C1N(Cc2ccccc2)c2ccccc2C(O)C1(Cc1ccccc1)Cc1ccccc1 (stereo not given)	100 (≈ 231 µM)	>200	200 (≈ 461 µM)	100 (≈ 231 µM)	>200	> 200	>200	100 (≈ 231 µM)	
O=C1Nc2ccccc2C(O)C1(Cc1ccccc1)Cc1ccccc1 (stereo not given)	100 (≈ 291 µM)	>200	50 (≈ 146 µM)	50 (≈ 146 µM)	>200	100 (≈ 291 µM)	>200	100 (≈ 291 µM)	
COc1ccc(CC2(Cc3ccc(OC)cc3)C(=O)Nc3ccccc3C2O)cc1 (stereo not given)	100 (≈ 248 µM)	>200	100 (≈ 248 µM)	100 (≈ 248 µM)	>200	100 (≈ 248 µM)	200 (≈ 496 µM)	100 (≈ 248 µM)	
O=C1Nc2ccc(F)cc2C(O)C1(Cc1ccccc1)Cc1ccccc1 (stereo not given)	25 (≈ 69.2 µM)	>200	25 (≈ 69.2 µM)	50 (≈ 138 µM)	>200	50 (≈ 138 µM)	>200	25 (≈ 69.2 µM)	
CCN1C(=O)C(Cc2ccc(Cl)cc2)(Cc2ccc(Cl)cc2)C(O)c2cc(Cl)ccc21 (stereo not given)	3.12 (≈ 6.57 µM)	100 (≈ 211 µM)	50 (≈ 105 µM)	6.25 (≈ 13.2 µM)	100 (≈ 211 µM)	50 (≈ 105 µM)	50 (≈ 105 µM)	50 (≈ 105 µM)	MIC (Salmonella typhimurium [7]): 50 µg/mL (≈ 105 µM); MLC (Burkholderia cepacia [8]): 12.5 µg/mL (≈ 26.3 µM); MLC (Salmonella typhimurium [9]): 100 µg/mL (≈ 211 µM); MLC (Morganella morganii [10]): 12.5 µg/mL (≈ 26.3 µM); MLC (Enterococcus sp. [11]): 25 µg/mL (≈ 52.7 µM); MIC (Klebsiella aerogenes): 50 µg/mL (≈ 105 µM); growth inhibition (GI) (Morganella morganii [18]): Dose-dependent effect; MIC (Enterococcus sp. [14]): 6.25 µg/mL (≈ 13.2 µM); growth inhibition (GI) (Enterococcus sp. [19]): Dose-dependent effect; MIC (Morganella morganii [15]): 6.25 µg/mL (≈ 13.2 µM)
O=C1Nc2ccccc2C(O)C1(Cc1ccc(Cl)cc1)Cc1ccc(Cl)cc1 (stereo not given)	1.56 (≈ 3.78 µM)	25 (≈ 60.6 µM)	6.25 (≈ 15.2 µM)	6.25 (≈ 15.2 µM)	100 (≈ 243 µM)	100 (≈ 243 µM)	100 (≈ 243 µM)	1.52 (≈ 3.69 µM)	
O=C1Nc2ccccc2C(O)C1(Cc1ccccc1Cl)Cc1ccccc1Cl (stereo not given)	12.5 (≈ 30.3 µM)	200 (≈ 485 µM)	12.5 (≈ 30.3 µM)	12.5 (≈ 30.3 µM)	200 (≈ 485 µM)	100 (≈ 243 µM)	200 (≈ 485 µM)	12.5 (≈ 30.3 µM)	growth inhibition (GI) (Enterococcus sp. [20]): inactive
CC1(C)S[C@@H]2[C@H](NC(=O)[C@H](N)c3ccccc3)C(=O)N2[C@H]1C(=O)O									growth inhibition (GI) (Enterococcus sp. [21]): Active
CN1C(=O)C(Cc2ccccc2)(Cc2ccccc2)C(O)c2ccccc21 (stereo not given)	50 (≈ 140 µM)	>200	100 (≈ 280 µM)	100 (≈ 280 µM)	>200	100 (≈ 280 µM)	>200	50 (≈ 140 µM)	
COc1ccc2c(c1)C(O)C(Cc1ccccc1)(Cc1ccccc1)C(=O)N2 (stereo not given)	50 (≈ 134 µM)	>200	100 (≈ 268 µM)	100 (≈ 268 µM)	>200	100 (≈ 268 µM)	>200	100 (≈ 268 µM)	
